Source: ChEMBL document CHEMBL1158464, “Structure-activity relationships and cancer-cell selective toxicity of novel inhibitors of glioma-associated oncogene homologue 1 (Gli1) mediated transcription” (J Med Chem, 2009)
Activity calls are given as the source filed them. No cut-off for these calls is given here.

Experiments:
C3H 10T1/2 [1] = experiment: Inhibition of Renilla luciferase expression exogenously transfected in mouse C3H10T1/2 cell lysate at 20 uM after 40 mins at room temperature by promega steady-glo luciferase assay; assay type: functional, cell-free
C3H 10T1/2 [2] = experiment: Inhibition of Photinus pyralis luciferase expression exogenously transfected in mouse C3H10T1/2 cell lysate at 20 uM after 40 mins at room temperature by promega steady-glo luciferase assay; assay type: functional, cell-free
SJRH30 = experiment: Cytotoxicity against human Rh30 cells at 40 uM/well after 68 hrs by alamar blue assay; assay type: functional, cell-based
In short: (§1)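 Cells plated in appropriate medium 24 h before compound. A 10 mM DMSO stock was diluted in EMEM to 160 µM (4×) and added in triplicate to a final 40 µM. Incubated 68 h at 37 °C, then Alamar Blue for 4 h at 37 °C. Fluorescence read at ex 510/em 590 nm. Viability taken relative to DMSO control wells.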

C3H 10T1/2 [3] = experiment: Inhibition of Photinus pyralis and Renilla luciferase expression exogenously transfected in mouse C3H10T1/2 cell lysate at 40 uM after 40 mins at room temperature by promega steady-glo luciferase assay; assay type: functional, cell-free
[4] = Stability in mouse C3H10T1/2 cells assessed as compound degradation at 40 uM after 24 hrs by LCMS analysis; assay type: ADME, cell-based; settings: c3h 10t1/2, 24 h
[5] = target: T1, Zinc finger protein GLI1 (Homo sapiens) (UniProt P08151); experiment: Inhibition of exogenously transfected human Gli1-mediated transcriptional activity in mouse C3H10T1/2 cells at 20 uM after 24 hrs by luciferase reporter gene assay; assay type: cell-based; settings: C3H 10T1/2
T1 sequence (whole entry): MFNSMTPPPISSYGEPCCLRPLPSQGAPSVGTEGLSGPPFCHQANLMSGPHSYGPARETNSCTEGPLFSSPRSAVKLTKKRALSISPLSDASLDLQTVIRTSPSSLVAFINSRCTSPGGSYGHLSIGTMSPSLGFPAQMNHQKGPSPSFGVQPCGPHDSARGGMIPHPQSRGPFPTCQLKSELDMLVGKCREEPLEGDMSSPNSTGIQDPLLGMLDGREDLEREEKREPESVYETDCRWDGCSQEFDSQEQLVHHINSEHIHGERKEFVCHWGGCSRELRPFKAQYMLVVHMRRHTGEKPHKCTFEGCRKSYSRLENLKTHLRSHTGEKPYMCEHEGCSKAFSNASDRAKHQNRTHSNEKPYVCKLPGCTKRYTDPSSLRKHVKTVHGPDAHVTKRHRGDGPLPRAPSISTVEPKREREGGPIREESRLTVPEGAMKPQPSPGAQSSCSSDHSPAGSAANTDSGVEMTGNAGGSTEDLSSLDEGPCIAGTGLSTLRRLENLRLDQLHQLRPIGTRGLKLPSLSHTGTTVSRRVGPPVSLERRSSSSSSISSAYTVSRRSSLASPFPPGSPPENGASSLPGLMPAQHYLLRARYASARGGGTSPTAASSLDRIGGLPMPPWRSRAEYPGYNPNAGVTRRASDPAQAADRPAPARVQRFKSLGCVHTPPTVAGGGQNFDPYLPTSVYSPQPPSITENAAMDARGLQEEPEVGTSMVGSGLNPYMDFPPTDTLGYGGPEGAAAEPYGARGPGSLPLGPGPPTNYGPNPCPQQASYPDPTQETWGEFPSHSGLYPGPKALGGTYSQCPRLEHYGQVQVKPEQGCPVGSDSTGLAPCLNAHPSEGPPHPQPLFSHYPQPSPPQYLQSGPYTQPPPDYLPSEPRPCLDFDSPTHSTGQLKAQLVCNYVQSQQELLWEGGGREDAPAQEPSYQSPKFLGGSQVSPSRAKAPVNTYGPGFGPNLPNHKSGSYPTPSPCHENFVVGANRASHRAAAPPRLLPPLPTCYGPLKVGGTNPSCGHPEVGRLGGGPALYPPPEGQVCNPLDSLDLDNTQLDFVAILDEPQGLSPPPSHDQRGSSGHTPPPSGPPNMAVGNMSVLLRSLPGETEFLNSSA
In short: (§2)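 They were replated 18 h later, given compound or DMSO 6 h after plating, and exposed for 24 h at 37 °C, 5% CO2. Lysate was read by dual luciferase as firefly/Renilla, triplicate, DMSO = 0%. IC50 came from curve fitting.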

C3H 10T1/2 [6] = experiment: Inhibition of Renilla luciferase expression exogenously transfected in mouse C3H10T1/2 cell lysate at 60 uM after 40 mins at room temperature by promega steady-glo luciferase assay; assay type: functional, cell-free
MDA-MB-231 = experiment: Cytotoxicity against human MDA-MB-231 cells at 40 uM/well after 68 hrs by alamar blue assay; assay type: functional, cell-based; in short: as §1
[7] = target: T1, Zinc finger protein GLI1 (Homo sapiens); experiment: Inhibition of endogenously overexpressed Gli1-mediated transcriptional activity in human Rh30 cells at 10 uM after 24 hrs by luciferase reporter gene assay; assay type: cell-based
In short: (§3)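 Human Rh30 rhabdomyosarcoma cells (endogenous Gli1, no exogenous Gli1) in RPMI-1640 with 10% FBS were transfected overnight with Fugene6, GliLuc-BS (500 ng/mL) and pRL-CMV (2.5 ng/mL). Cells were replated, given compound or DMSO 18 h later, and exposed for 24 h at 37 °C, 5% CO2. Read-out was dual luciferase firefly/Renilla, triplicate, DMSO = 0%.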

HepG2 = experiment: Cytotoxicity against human HepG2 cells at 40 uM/well after 68 hrs by alamar blue assay; assay type: functional, cell-based; in short: as §1
C3H 10T1/2 [8] = experiment: Inhibition of Renilla luciferase expression exogenously transfected in mouse C3H10T1/2 cell lysate at 40 uM after 40 mins at room temperature by promega steady-glo luciferase assay; assay type: functional, cell-free
[9] = target: T1, Zinc finger protein GLI1 (Homo sapiens); experiment: Inhibition of endogenously overexpressed Gli1-mediated transcriptional activity in human Rh30 cells at 20 uM after 24 hrs by luciferase reporter gene assay; assay type: cell-based; in short: as §3
Raji = experiment: Cytotoxicity against human Raji cells at 40 uM/well after 68 hrs by alamar blue assay; assay type: functional, cell-based; in short: as §1
DU-145 = experiment: Cytotoxicity against human DU145 cells at 40 uM/well after 68 hrs by alamar blue assay; assay type: functional, cell-based; in short: as §1
C3H 10T1/2 [10] = experiment: Inhibition of Photinus pyralis and Renilla luciferase expression exogenously transfected in mouse C3H10T1/2 cell lysate at 60 uM after 40 mins at room temperature by promega steady-glo luciferase assay; assay type: functional, cell-free
C3H 10T1/2 [11] = experiment: Inhibition of human Gli1 protein expression exogenously transfected in mouse C3H10T1/2 cells at 40 uM by Western blot analysis; assay type: functional, cell-based
Zinc finger protein GLI2 = Zinc finger protein GLI2 (Homo sapiens, UniProt P10070); experiment: Inhibition of exogenously transfected human Gli2 delta-N-mediated transcriptional activity in mouse C3H10T1/2 cells after 24 hrs by luciferase reporter gene assay; assay type: cell-based; settings: c3h 10t1/2
Zinc finger protein GLI2, sequence (P10070 whole entry, looked up): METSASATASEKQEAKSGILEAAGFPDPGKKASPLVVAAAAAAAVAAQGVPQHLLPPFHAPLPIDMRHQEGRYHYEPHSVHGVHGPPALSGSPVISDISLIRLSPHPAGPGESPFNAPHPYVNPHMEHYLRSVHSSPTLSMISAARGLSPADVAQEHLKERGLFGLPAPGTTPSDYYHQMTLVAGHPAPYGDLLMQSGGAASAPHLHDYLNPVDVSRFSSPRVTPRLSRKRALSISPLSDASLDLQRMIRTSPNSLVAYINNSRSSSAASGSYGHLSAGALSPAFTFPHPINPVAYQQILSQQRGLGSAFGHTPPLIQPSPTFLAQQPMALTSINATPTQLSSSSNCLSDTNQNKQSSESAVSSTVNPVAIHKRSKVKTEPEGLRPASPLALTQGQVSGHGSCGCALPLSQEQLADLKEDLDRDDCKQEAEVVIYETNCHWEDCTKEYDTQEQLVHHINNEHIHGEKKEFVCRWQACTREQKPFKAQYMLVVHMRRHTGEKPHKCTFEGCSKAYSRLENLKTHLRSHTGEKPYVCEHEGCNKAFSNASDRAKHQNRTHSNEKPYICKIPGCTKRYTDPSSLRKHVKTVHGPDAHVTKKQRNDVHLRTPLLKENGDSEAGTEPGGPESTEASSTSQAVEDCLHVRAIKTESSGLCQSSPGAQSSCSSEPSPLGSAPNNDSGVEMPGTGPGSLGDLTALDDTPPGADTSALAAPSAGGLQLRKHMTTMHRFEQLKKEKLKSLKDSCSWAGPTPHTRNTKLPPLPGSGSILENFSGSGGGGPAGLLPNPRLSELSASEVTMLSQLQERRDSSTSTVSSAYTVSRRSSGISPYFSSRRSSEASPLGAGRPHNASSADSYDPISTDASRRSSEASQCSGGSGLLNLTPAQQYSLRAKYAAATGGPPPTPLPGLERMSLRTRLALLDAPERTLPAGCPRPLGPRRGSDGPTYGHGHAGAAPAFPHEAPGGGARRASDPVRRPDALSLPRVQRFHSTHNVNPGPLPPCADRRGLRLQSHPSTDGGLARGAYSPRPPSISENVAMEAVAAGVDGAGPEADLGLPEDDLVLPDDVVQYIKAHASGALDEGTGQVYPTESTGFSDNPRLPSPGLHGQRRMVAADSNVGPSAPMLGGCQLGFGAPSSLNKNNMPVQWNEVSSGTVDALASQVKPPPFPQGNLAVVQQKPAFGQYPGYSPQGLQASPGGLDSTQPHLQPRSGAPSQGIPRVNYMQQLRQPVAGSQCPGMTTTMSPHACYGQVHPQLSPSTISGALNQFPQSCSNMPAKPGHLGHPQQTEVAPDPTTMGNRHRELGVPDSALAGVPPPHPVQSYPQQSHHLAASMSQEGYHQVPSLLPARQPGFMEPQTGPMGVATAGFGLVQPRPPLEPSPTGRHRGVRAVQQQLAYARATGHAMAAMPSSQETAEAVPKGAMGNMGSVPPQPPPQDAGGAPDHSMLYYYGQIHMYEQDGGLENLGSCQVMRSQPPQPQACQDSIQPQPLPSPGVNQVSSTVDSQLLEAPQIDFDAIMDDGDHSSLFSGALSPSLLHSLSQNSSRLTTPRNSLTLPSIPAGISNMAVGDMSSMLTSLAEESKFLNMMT
In short: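 C3H10T1/2 reporter assay run as for hGli1, but with an amino-terminal repressor-domain-deleted hGli2 (ΔNhGli2) in place of hGli1, plus GliLuc-BS and pRL-TK via Fugene6. Compound or DMSO was given for 24 h at 37 °C. Read-out was dual luciferase firefly/Renilla in triplicate, with dose-response curve fitting.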

LN-229 = experiment: Cytotoxicity against human LN229 cells at 40 uM/well after 68 hrs by alamar blue assay; assay type: functional, cell-based; in short: as §1
[12] = Cytotoxicity against mouse C3H10T1/2 cells; assay type: cell-based; settings: c3h 10t1/2
C3H 10T1/2 [13] = experiment: Inhibition of Photinus pyralis luciferase expression exogenously transfected in mouse C3H10T1/2 cell lysate at 40 uM after 40 mins at room temperature by promega steady-glo luciferase assay; assay type: functional, cell-free
BJ = experiment: Cytotoxicity against human TERT-immortalized human BJ cells at 40 uM/well after 68 hrs by alamar blue assay; assay type: cell-based; in short: as §1
C3H 10T1/2 [14] = experiment: Inhibition of Photinus pyralis luciferase expression exogenously transfected in mouse C3H10T1/2 cell lysate at 60 uM after 40 mins at room temperature by promega steady-glo luciferase assay; assay type: functional, cell-free
[15] = target: T1, Zinc finger protein GLI1 (Homo sapiens); experiment: Inhibition of exogenously transfected human Gli1-mediated transcriptional activity in mouse C3H10T1/2 cells at 40 uM after 24 hrs by luciferase reporter gene assay; assay type: cell-based; settings: C3H 10T1/2; in short: as §2
C3H 10T1/2 [16] = experiment: Inhibition of Photinus pyralis and Renilla luciferase expression exogenously transfected in mouse C3H10T1/2 cell lysate at 20 uM after 40 mins at room temperature by promega steady-glo luciferase assay; assay type: functional, cell-free
[17] = target: T1, Zinc finger protein GLI1 (Homo sapiens); experiment: Inhibition of endogenously overexpressed Gli1-mediated transcriptional activity in human Rh30 cells at 40 uM after 24 hrs by luciferase reporter gene assay; assay type: cell-based; in short: as §3
Daoy = experiment: Cytotoxicity against human DaOY cells at 40 uM/well after 68 hrs by alamar blue assay; assay type: functional, cell-based; in short: as §1
C3H 10T1/2 [18] = experiment: Inhibition of human Gli1 protein expression exogenously transfected in mouse C3H10T1/2 cells at 20 uM by Western blot analysis; assay type: functional, cell-based
C3H 10T1/2 [19] = experiment: Selectivity ratio of IC50 for exogenously transfected human Gli2 delta-N-mediated transcriptional activity in mouse C3H10T1/2 cells to IC50 for exogenously transfected human Gli1-mediated transcriptional activity in mouse C3H10T1/2 cells; assay type: cell-based
In short: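 Ratio of IC50 values from dose-response curves of dual-luciferase Gli-reporter activity in C3H10T1/2 cells. Cells were transfected with ΔNhGli2 versus hGli1, plus GliLuc-BS and pRL-TK, and exposed to compound for 24 h at 37 °C. Triplicate data.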

Row | SMILES | inhibition (C3H 10T1/2 [1]) | inhibition (C3H 10T1/2 [2]) | Activity (SJRH30) | inhibition (C3H 10T1/2 [3]) | Stability [4] | inhibition [5] | inhibition (C3H 10T1/2 [6]) | Activity (MDA-MB-231) | inhibition [7] | Activity (HepG2) | inhibition (C3H 10T1/2 [8]) | inhibition [9] | Activity (Raji) | Activity (DU-145) | inhibition (C3H 10T1/2 [10]) | IC50 (Zinc finger protein GLI2) [µM] | Activity (LN-229) | Activity (BJ) | inhibition [15] | Activity (Daoy) | also measured
1 | C[C@H](C(=O)NCCc1ccc(O)cc1)c1cccc(C(=O)c2ccccc2)c1 | inactive | inactive | Active | inactive | Stable | Active | inactive | Active | Active | inactive | inactive | Active | Active | Active | inactive | 35.2 | inactive | Non-toxic | Active | Active | inhibition (C3H 10T1/2 [11]): inactive; Activity [12]: Non-toxic; inhibition (C3H 10T1/2 [13]): inactive; inhibition (C3H 10T1/2 [14]): inactive; inhibition (C3H 10T1/2 [16]): inactive; inhibition [17]: Active; inhibition (C3H 10T1/2 [18]): inactive
2 | O=C(Cc1c[nH]c2ccc(OCc3ccccc3)cc12)NCCc1ccc(O)cc1 | – | – | Active | – | – | Active | – | Active | – | inactive | – | – | Active | Active | – | – | inactive | Non-toxic | Active | Active | Activity [12]: Toxic
3 | CCCN(CCc1ccc(O)cc1)C(=O)[C@@H](C)c1cccc(C(=O)c2ccccc2)c1 | inactive | inactive | Active | inactive | Stable | Active | inactive | Active | Active | inactive | inactive | Active | Active | Active | inactive | 23.9 | inactive | Non-toxic | Active | Active | fold change (FC) (C3H 10T1/2 [19]): 3; inhibition (C3H 10T1/2 [11]): inactive; inhibition (C3H 10T1/2 [13]): inactive; inhibition (C3H 10T1/2 [14]): inactive; inhibition (C3H 10T1/2 [16]): inactive; inhibition [17]: Active; inhibition (C3H 10T1/2 [18]): inactive
4 | C[C@H](C(=O)N(CCc1ccc(O)cc1)CCc1ccc(O)cc1)c1cccc(C(=O)c2ccccc2)c1 | – | – | Active | – | Stable | Active | – | Active | – | inactive | – | – | Active | Active | – | 20.5 | inactive | Non-toxic | Active | Active | –
